Here are results for 16 compounds from PubChem BioAssay.

Each structure is given as a SMILES string. Calls of active or inactive are those of the source.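 How the source made its calls, unless noted: active means GFP response above 150% of the DMSO level; inconclusive means fewer than 70 events counted for a yeast strain; inactive means the rest.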

Assay [1] is described as follows: RPL19A-GFP modulators, yeast TOR pathway, confirmation, cell-based, S. cerevisiae, flow cytometry, cherry picks, mother/daughter gates (AID 2270;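 active means GFP response below 50% of the DMSO control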). Conditions: S. cerevisiae RPL19A-GFP strain, 3 h, at 10 µM, stronger effect = lower value, 100 = same GFP as DMSO wells. (In general: Flow cytometry measures light scatter and fluorescence of single cells or particles in a stream.)

Assay [2] is described as follows: LAP4-GFP expression modulators in yeast, confirmation, cell-based, cherry picks, flow cytometry, mother/daughter gates (AID 2271;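 active means GFP response above 150% of the DMSO control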;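 further: ratio of sample to DMSO plate mean so 100% equals DMSO level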). Conditions: S. cerevisiae LAP4-GFP strain, 3 h, at 10 µM, stronger effect = higher value, 100 means same as DMSO control. A digest of the protocol: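 System: Alexa 633-stained baker's yeast GFP-fusion strain; quantity: 0.2 OD600 cells; timing: compound exposure 3 h at 30 °C, end-over-end rotation; detection: HT flow cytometry, GFP fluorescence channel; measure: per-gate (all, mother, daughter) GFP response vs DMSO; control set: DMSO-only negative wells, rapamycin 400 ng/mL positive wells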

A short description of assay [3]: modulators of MEP2-GFP levels in yeast, confirmation, S. cerevisiae, flow cytometry GFP, cherry picks (AID 2272;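 active means GFP response above 150% of the DMSO control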;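 further: ratio of well signal to plate DMSO mean so 100% equals DMSO level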). Conditions: S. cerevisiae MEP2-GFP strain, 3 h, at 10 µM, stronger effect = higher value.
A short description of assay [4]: AGP1-GFP expression modulators, hit retest, confirmation, cell-based, flow cytometry, S. cerevisiae, cherry picks (AID 2273).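 Further: median GFP channel fluorescence over the whole cell population gate.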 Conditions: S. cerevisiae AGP1-GFP strain, 3 h, at 10 µM.
A short description of assay [5]: modulators of CIT2-GFP expression in yeast, confirmation, S. cerevisiae, GFP fusion, cherry picks, mother/daughter gates (AID 2274). Conditions: S. cerevisiae CIT2-GFP strain, flow cytometry, 3 h, at 10 µM, stronger effect = higher value.
Where [6] appears, read: measured here: daughter cell gate.
Where [7] appears, read: measured here: mother cell gate.
[8] abbreviates: measured here: daughter cell gate response.
Setting [9] is: measured here: mother cell gate response.

Consider `COc1cccc(-c2nnc(NC(=O)c3ccc(S(=O)(=O)N(CC(C)C)CC(C)C)cc3)o2)c1`, for which the GFP response vs DMSO is 99.7% (inactive) in assay [1], 99.8% in assay [1] (setting [6]), 100% in assay [1] (setting [7]) and 102% (inactive) in assay [3]. Moreover, the values for the GFP response relative to DMSO in assay [2], in assay [2] (setting [8]) and in assay [2] (setting [9]) were 98.8% (inactive), 97.9% and 97.5%, respectively. In addition, the GFP response, % of DMSO in assay [4] is 101% (inactive); in assay [5], 102% (inactive); in assay [5] (setting [6]), 102%; in assay [5] (setting [7]) it was 101%.

Take `Cc1ccccc1Oc1ncnc2oc(-c3ccccc3)cc12`: the GFP response vs DMSO in assay [1] was 100% (inactive); in assay [1] (setting [6]), 98.9%; in assay [1] (setting [7]) it was 101%; in assay [3] it was 102% (inactive). Besides, the GFP response relative to DMSO in assay [2] is 96.7% (inactive); in assay [2] (setting [8]) it was 96%; in assay [2] (setting [9]), 97.2%. For the same compound, the GFP response, % of DMSO is 97.2% (inactive) in assay [4], 99.7% (inactive) in assay [5], 99.1% in assay [5] (setting [6]) and 96.1% in assay [5] (setting [7]).

Consider `Cc1ccc(N2C(=O)C3C4C=CC(CNC(=S)Nc5ccc(Cl)cc5)(O4)C3C2=O)cc1` (stereo unspecified), for which the GFP response vs DMSO was 102% (inactive) in assay [1], 101% in assay [1] (setting [6]), 100% in assay [1] (setting [7]) and 102% (inactive) in assay [3]. Besides, the GFP response relative to DMSO in assay [2] was 101% (inactive); in assay [2] (setting [8]), 103%; in assay [2] (setting [9]) it was 102%. Moreover, the GFP response, % of DMSO in assay [4] was 102% (inactive); in assay [5] it was 99.1% (inactive); in assay [5] (setting [6]), 98.1%; in assay [5] (setting [7]), 97.7%.

Consider `Cc1occc1-c1nnc(-c2cc([N+](=O)[O-])cc([N+](=O)[O-])c2)o1`, for which the GFP response vs DMSO in assay [1] was 88.1% (inactive); in assay [1] (setting [6]), 82.8%; in assay [1] (setting [7]) it was 85.9%; in assay [3] it was 123% (inactive). Moreover, the GFP response relative to DMSO in assay [2] was 142% (inactive); in assay [2] (setting [8]), 126%; in assay [2] (setting [9]), 149%. In addition, the GFP response, % of DMSO in assay [4] is 135% (inactive); in assay [5], 87.2% (inactive); in assay [5] (setting [6]), 85.7%; in assay [5] (setting [7]), 81.8%.

In the case of `CCCCc1nnc(NC(=O)c2nc3nccc(C)n3n2)s1`, the GFP response vs DMSO in assay [1] is 98.7% (inactive); in assay [1] (setting [6]) it was 98.3%; in assay [1] (setting [7]) it was 99.8%; in assay [3], 106% (inactive). In addition, the GFP response relative to DMSO in assay [2] was 96.5% (inactive); in assay [2] (setting [8]), 95%; in assay [2] (setting [9]) it was 96.5%. Also, the GFP response, % of DMSO in assay [4] was 104% (inactive); in assay [5], 109% (inactive); in assay [5] (setting [6]), 109%; in assay [5] (setting [7]), 110%.

For the compound `CCN(Cc1ccccc1)S(=O)(=O)c1ccc(C(=O)Nc2nnc(C)o2)cc1`, the GFP response vs DMSO is 97.2% (inactive) in assay [1], 98.5% in assay [1] (setting [6]), 98.6% in assay [1] (setting [7]) and 102% (inactive) in assay [3]. Moreover, the GFP response relative to DMSO in assay [2] was 102% (inactive); in assay [2] (setting [8]), 102%; in assay [2] (setting [9]), 107%. Also, the GFP response, % of DMSO in assay [4] was 100% (inactive); in assay [5] it was 101% (inactive); in assay [5] (setting [6]), 102%; in assay [5] (setting [7]) it was 101%.

For `Cc1ccc(/C=C/C(=O)c2ccccc(=O)c2O)c(C)c1`, the GFP response vs DMSO in assay [1] was 90.2% (inactive); in assay [1] (setting [6]) it was 112%; in assay [1] (setting [7]), 93.5%; in assay [3], 137% (inactive). In addition, the GFP response relative to DMSO was 152% (active) in assay [2], 146% in assay [2] (setting [8]) and 158% in assay [2] (setting [9]). In addition, the GFP response, % of DMSO in assay [4] was 84.3% (inactive); in assay [5], 103% (inactive); in assay [5] (setting [6]), 99.2%; in assay [5] (setting [7]) it was 96.8%.

Regarding `COc1cccc(/C=N\NC(=O)c2cc(OCC(F)(F)F)ccc2OCC(F)(F)F)c1`, the GFP response vs DMSO in assay [1] was 98.6% (inactive); in assay [1] (setting [6]) it was 99.1%; in assay [1] (setting [7]), 97.9%; in assay [3] it was 100% (inactive). Further, the values for the GFP response relative to DMSO in assay [2], in assay [2] (setting [8]) and in assay [2] (setting [9]) were 94.1% (inactive), 92.8% and 92.9%, respectively. For the same compound, the GFP response, % of DMSO is 96% (inactive) in assay [4], 99.7% (inactive) in assay [5], 101% in assay [5] (setting [6]) and 98.5% in assay [5] (setting [7]).

Consider `CC(=O)c1ccc(NC(=O)CN2CCC(NC(=O)C3CCCCC3)CC2)cc1`, for which the GFP response vs DMSO in assay [1] is 102% (inactive); in assay [1] (setting [6]), 102%; in assay [1] (setting [7]) it was 103%; in assay [3] it was 104% (inactive). The GFP response relative to DMSO is 98.8% (inactive) in assay [2], 97.9% in assay [2] (setting [8]) and 99.5% in assay [2] (setting [9]). Moreover, the GFP response, % of DMSO in assay [4] was 95.6% (inactive); in assay [5] it was 96.4% (inactive); in assay [5] (setting [6]), 98.3%; in assay [5] (setting [7]), 95.6%.

Regarding `Cc1cc(NCCCn2ccnc2)n2ncc(-c3ccccc3)c2n1`, the GFP response vs DMSO is 96.6% (inactive) in assay [1], 99.1% in assay [1] (setting [6]), 96.7% in assay [1] (setting [7]) and 99% (inactive) in assay [3]. Besides, the results for the GFP response relative to DMSO in assay [2], in assay [2] (setting [8]) and in assay [2] (setting [9]) were 95.7% (inactive), 94.2% and 96.2%, respectively. Also, the GFP response, % of DMSO in assay [4] was 104% (inactive); in assay [5], 100% (inactive); in assay [5] (setting [6]), 101%; in assay [5] (setting [7]) it was 101%.

Consider `COc1ccc(OC)c(CNC(=O)CCC(=O)N2Cc3cccc(OC)c3Oc3ncccc32)c1`, for which the GFP response vs DMSO in assay [1] was 102% (inactive); in assay [1] (setting [6]), 100%; in assay [1] (setting [7]), 101%; in assay [3], 105% (inactive). In addition, the GFP response relative to DMSO in assay [2] is 90.6% (inactive); in assay [2] (setting [8]) it was 94.2%; in assay [2] (setting [9]) it was 95.2%. In addition, the GFP response, % of DMSO in assay [4] was 109% (inactive); in assay [5], 102% (inactive); in assay [5] (setting [6]) it was 101%; in assay [5] (setting [7]), 103%.

In the case of `CCCCN(CC)S(=O)(=O)c1ccc(C(=O)Nc2nnc(COC)o2)cc1`, the GFP response vs DMSO is 96.6% (inactive) in assay [1], 96.7% in assay [1] (setting [6]), 98.1% in assay [1] (setting [7]) and 97.5% (inactive) in assay [3]. The GFP response relative to DMSO in assay [2] was 100% (inactive); in assay [2] (setting [8]), 99.3%; in assay [2] (setting [9]) it was 99.5%. In addition, the GFP response, % of DMSO in assay [4] is 103% (inactive); in assay [5] it was 102% (inactive); in assay [5] (setting [6]), 100%; in assay [5] (setting [7]), 101%.

For the compound `O=C(Nc1c2ccccc2nc2ccccc12)C(Cl)(Cl)Cl`, the GFP response vs DMSO in assay [1] is 91.7% (inactive); in assay [1] (setting [6]), 77.9%; in assay [1] (setting [7]), 83.4%; in assay [3] it was 98.8% (inactive). In addition, the GFP response relative to DMSO was 88.7% (inactive) in assay [2], 87.3% in assay [2] (setting [8]) and 94.1% in assay [2] (setting [9]). Further, the GFP response, % of DMSO is 87.8% (inactive) in assay [4], 95.9% (inactive) in assay [5], 77.8% in assay [5] (setting [6]) and 70.8% in assay [5] (setting [7]).

With `CCS(=O)(=O)N1N=C(c2ccccc2)CC1c1ccc2nccnc2c1` (stereo unspecified), the GFP response vs DMSO in assay [1] was 98.4% (inactive); in assay [1] (setting [6]), 98.9%; in assay [1] (setting [7]), 99.3%; in assay [3], 116% (inactive). In addition, the GFP response relative to DMSO in assay [2] was 105% (inactive); in assay [2] (setting [8]), 103%; in assay [2] (setting [9]) it was 104%. The GFP response, % of DMSO in assay [4] is 104% (inactive); in assay [5], 105% (inactive); in assay [5] (setting [6]), 105%; in assay [5] (setting [7]), 107%.

For the compound `COC(=O)Cn1c(C)c(/C=C/c2cc[n+](C)cc2)c2ccccc21`, the GFP response vs DMSO is 100% (inactive) in assay [1], 99.6% in assay [1] (setting [6]), 101% in assay [1] (setting [7]) and 129% (inactive) in assay [3]. In addition, the GFP response relative to DMSO in assay [2] was 119% (inactive); in assay [2] (setting [8]) it was 121%; in assay [2] (setting [9]), 117%. The GFP response, % of DMSO was 99.7% (inactive) in assay [4], 117% (inactive) in assay [5], 121% in assay [5] (setting [6]) and 113% in assay [5] (setting [7]).

As for `O=C(Nc1cccc(O)c1)c1ccc(Br)cc1`, the GFP response vs DMSO in assay [1] was 96% (inactive); in assay [1] (setting [6]) it was 97%; in assay [1] (setting [7]) it was 97.2%; in assay [3], 102% (inactive). Also, the GFP response relative to DMSO was 98.8% (inactive) in assay [2], 96.5% in assay [2] (setting [8]) and 100% in assay [2] (setting [9]). In addition, the GFP response, % of DMSO was 103% (inactive) in assay [4], 102% (inactive) in assay [5], 102% in assay [5] (setting [6]) and 100% in assay [5] (setting [7]).
